Source: ChEMBL document CHEMBL1135230, “Synthesis of Sordaricin analogues as potent antifungal agents against Candida albicans” (2002)
Values after ≈ are worked out from the molar mass of the structure shown.

Legend:
Assay type in all cases: functional
Nakaseomyces glabratus = test: Tested in vitro for the minimum inhibitory concentration (MIC) against Candida glabrata ATCC 90030
Method in brief: (§1)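 Broth MIC determined in RPMI1640 at pH 7.0, incubated at 35 °C; MIC taken as the lowest concentration giving 80% inhibition of fungal growth.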

Candida albicans [1] = test: Tested in vitro for the minimum inhibitory concentration (MIC) against Candida albicans SANK51486; method in brief: as §1
Candida albicans [2] = test: Tested in vitro for the minimum inhibitory concentration (MIC) against Candida albicans TIMM3164; method in brief: as §1
Candida albicans [3] = test: Tested in vitro for the minimum inhibitory concentration (MIC) against Candida albicans ATCC 24433; method in brief: as §1
Candida tropicalis = test: Tested in vitro for the minimum inhibitory concentration (MIC) against Candida tropicalis ATCC750; method in brief: as §1
Candida albicans [4] = test: Tested in vitro for the minimum inhibitory concentration (MIC) against Candida albicans ATCC 64550; method in brief: as §1

| SMILES | MIC (Nakaseomyces glabratus) [µg/mL] | MIC (Candida albicans [1]) [µg/mL] | MIC (Candida albicans [2]) [µg/mL] | MIC (Candida albicans [3]) [µg/mL] | MIC (Candida tropicalis) [µg/mL] | MIC (Candida albicans [4]) [µg/mL] |
| --- | --- | --- | --- | --- | --- | --- |
| CC(C)C1=CC2CC3(C=O)[C@@H]4CC[C@@H](C)[C@H]4CC2(COC2CCCCC2)C13C(=O)O (stereo not given in full) | ≤ 0.063 | ≤ 0.063 | 0.25 (≈ 0.603 µM) | 0.125 (≈ 0.302 µM) | 2 (≈ 4.82 µM) | 0.25 (≈ 0.603 µM) |
| CC(C)C1=CC2CC3(C=O)[C@@H]4CC[C@@H](C)[C@H]4CC2(CON=C2CCCCC2)C13C(=O)O (stereo not given in full) | 0.063 (≈ 0.147 µM) | 0.031 (≈ 0.0725 µM) | 0.063 (≈ 0.147 µM) | 0.031 (≈ 0.0725 µM) | 1 (≈ 2.34 µM) | 0.063 (≈ 0.147 µM) |
| CC(C)C1=CC2CC3(C=O)[C@@H]4CC[C@@H](C)[C@H]4CC2(C(=O)OC2CCCCC2)C13C(=O)O (stereo not given in full) | 0.5 (≈ 1.17 µM) | ≤ 0.125 | 0.25 (≈ 0.583 µM) | ≤ 0.125 | 4 (≈ 9.33 µM) | 0.5 (≈ 1.17 µM) |
| CC(C)C1=CC2CC3(C=O)[C@@H]4CC[C@@H](C)[C@H]4CC2(/C=N/OC2CCCCC2)C13C(=O)O (stereo not given in full) | 0.125 (≈ 0.292 µM) | 0.031 (≈ 0.0725 µM) | 0.063 (≈ 0.147 µM) | 0.031 (≈ 0.0725 µM) | 1 (≈ 2.34 µM) | 0.063 (≈ 0.147 µM) |
| C/C=C/C=C\C(=O)O[C@H]1[C@H](O)[C@H](OCC23C[C@@H]4[C@H](C)CC[C@H]4C4(C=O)CC2C=C(C(C)C)C34C(=O)O)O[C@H](C)[C@H]1OC (stereo not given in full) | > 4 | 0.25 (≈ 0.426 µM) | 0.5 (≈ 0.852 µM) | 0.5 (≈ 0.852 µM) | 0.5 (≈ 0.852 µM) | 0.5 (≈ 0.852 µM) |
| CC(C)C1=CC2CC3(C=O)[C@@H]4CC[C@@H](C)[C@H]4CC2(C(=O)NC2CCCCC2)C13C(=O)O (stereo not given in full) | 0.5 (≈ 1.17 µM) | > 4 | > 4 | > 4 | > 4 | > 4 |
| CC(C)C1=CC2CC3(C=O)[C@@H]4CC[C@@H](C)[C@H]4CC2(CN(C)C2CCCCC2)C13C(=O)O (stereo not given in full) | 8 (≈ 18.7 µM) | 8 (≈ 18.7 µM) | 16 (≈ 37.4 µM) | 8 (≈ 18.7 µM) | > 16 | 16 (≈ 37.4 µM) |
| CC(C)C1=CC2CC3(C=O)[C@@H]4CC[C@@H](C)[C@H]4CC2(CSC2CCCCC2)C13C(=O)O (stereo not given in full) | 0.031 (≈ 0.072 µM) | ≤ 0.016 | 0.063 (≈ 0.146 µM) | 0.031 (≈ 0.072 µM) | 2 (≈ 4.64 µM) | 0.125 (≈ 0.29 µM) |
| OC(Cn1cncn1)(Cn1cncn1)c1ccc(F)cc1F [FLUCONAZOLE] | > 4 | 0.25 (≈ 0.816 µM) | > 4 | 0.5 (≈ 1.63 µM) | 0.5 (≈ 1.63 µM) | > 4 |
| CCC(C)n1ncn(-c2ccc(N3CCN(c4ccc(OC[C@H]5CO[C@](Cn6cncn6)(c6ccc(Cl)cc6Cl)O5)cc4)CC3)cc2)c1=O (stereo not given in full) [ITRACONAZOLE] | 1 (≈ 1.42 µM) | 0.031 (≈ 0.0439 µM) | 0.25 (≈ 0.354 µM) | 0.125 (≈ 0.177 µM) | 0.5 (≈ 0.709 µM) | 1 (≈ 1.42 µM) |
